In ChEMBL document CHEMBL4002564, “Design, synthesis and cytotoxicity studies of novel pyrazolo[1, 5-a]pyridine derivatives” (Eur J Med Chem, 2017):
The source made the active and inactive calls. No cut-off for these calls is given here.

Tests used:
[1] = target: T1, Epidermal growth factor receptor (Homo sapiens, UniProt P00533); assay: Inhibition of recombinant EGFR (unknown origin) using poly (Glu4, Tyr) as substrate assessed as inhibition at 1 uM after 60 mins by ADP-glo kinase assay
[2] = target: T1, Epidermal growth factor receptor; assay: Inhibition of recombinant EGFR (unknown origin) using poly (Glu4, Tyr) as substrate after 60 mins by ADP-glo kinase assay
Outline: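 ADP-Glo luminescent assay. Each reaction held 30 ng recombinant EGFR, 5 µM ATP and 0.2 µg/µl poly(Glu4,Tyr) in tyrosine kinase buffer with a compound dilution; 60 min at ambient temperature. Stopped with ADP-Glo reagent (40 min), then kinase detection reagent, luminescence read after 30 min. Blank (no enzyme) subtracted; activity expressed as % of the 0 µM reaction. Dilutions run in duplicate.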

[3] = target: T1, Epidermal growth factor receptor; assay: Inhibition of recombinant EGFR (unknown origin) using poly (Glu4, Tyr) as substrate assessed as inhibition at 30 uM after 60 mins by ADP-glo kinase assay
[4] = target: T1, Epidermal growth factor receptor; assay: Inhibition of recombinant EGFR (unknown origin) using poly (Glu4, Tyr) as substrate assessed as inhibition at 100 uM after 60 mins by ADP-glo kinase assay
[5] = target: T1, Epidermal growth factor receptor; assay: Inhibition of recombinant EGFR (unknown origin) using poly (Glu4, Tyr) as substrate assessed as inhibition at 10 uM after 60 mins by ADP-glo kinase assay
HCT-116 [6] = assay: Antiproliferative activity against human HCT116 cells at 50 uM after 48 hrs by SRB assay; type: functional; details: HCT-116, 48 h, read-out: GI
HCT-116 [7] = assay: Antiproliferative activity against human HCT116 cells at 20 uM after 48 hrs by SRB assay; type: functional; details: HCT-116, 48 h, read-out: GI
Outline: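 Cells kept in RPMI-1640 with 2mM glutamine, 10% FBS, streptomycin and penicillin at 37°C, 5% CO2. Seeded cells grown 24 h, then exposed to compound in complete medium for 48 h. Fixed with cold TCA 1 h at 4°C, stained with 0.4% SRB 30 min, bound dye dissolved in 10mM Tris pH 10.4, OD read at 540 nm. Blank-subtracted percent growth inhibition taken against untreated cells as 100%.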

MCF7 [8] = assay: Antiproliferative activity against human MCF7 cells at 1 uM after 48 hrs by SRB assay; type: functional; details: MCF7, 48 h, read-out: GI
Outline: (§1)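 Cells kept in RPMI-1640 with 2 mM glutamine, 10% FBS, penicillin/streptomycin, 37°C, 5% CO2. Seeded and grown 24 h, then test material in complete medium added and incubated 48 h. Fixed with cold TCA 1 h at 4°C, stained with 0.4% SRB in 1% acetic acid for 30 min, dye dissolved in 10 mM Tris pH 10.4, OD read at 540 nm.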

MCF7 [9] = assay: Antiproliferative activity against human MCF7 cells at 50 uM after 48 hrs by SRB assay; type: functional; details: MCF7, 48 h, read-out: GI
MCF7 [10] = assay: Induction of apoptotic bodies formation in human MCF7 cells at 50 nM after 24 hrs by DAPI staining based immunofluorescence microscopy; type: functional, cell-based
PC-3 [11] = assay: Antiproliferative activity against human PC3 cells at 50 uM after 48 hrs by SRB assay; type: functional; details: PC-3, 48 h, read-out: GI
PC-3 [12] = assay: Antiproliferative activity against human PC3 cells at 1 uM after 48 hrs by SRB assay; type: functional; details: PC-3, 48 h, read-out: GI
Outline: as §1

A549 [13] = assay: Antiproliferative activity against human A549 cells at 1 uM after 48 hrs by SRB assay; type: functional; details: A549, 48 h, read-out: GI
Outline: as §1

A549 [14] = assay: Antiproliferative activity against human A549 cells at 50 uM after 48 hrs by SRB assay; type: functional; details: A549, 48 h, read-out: GI

T1 sequence (P00533 whole entry): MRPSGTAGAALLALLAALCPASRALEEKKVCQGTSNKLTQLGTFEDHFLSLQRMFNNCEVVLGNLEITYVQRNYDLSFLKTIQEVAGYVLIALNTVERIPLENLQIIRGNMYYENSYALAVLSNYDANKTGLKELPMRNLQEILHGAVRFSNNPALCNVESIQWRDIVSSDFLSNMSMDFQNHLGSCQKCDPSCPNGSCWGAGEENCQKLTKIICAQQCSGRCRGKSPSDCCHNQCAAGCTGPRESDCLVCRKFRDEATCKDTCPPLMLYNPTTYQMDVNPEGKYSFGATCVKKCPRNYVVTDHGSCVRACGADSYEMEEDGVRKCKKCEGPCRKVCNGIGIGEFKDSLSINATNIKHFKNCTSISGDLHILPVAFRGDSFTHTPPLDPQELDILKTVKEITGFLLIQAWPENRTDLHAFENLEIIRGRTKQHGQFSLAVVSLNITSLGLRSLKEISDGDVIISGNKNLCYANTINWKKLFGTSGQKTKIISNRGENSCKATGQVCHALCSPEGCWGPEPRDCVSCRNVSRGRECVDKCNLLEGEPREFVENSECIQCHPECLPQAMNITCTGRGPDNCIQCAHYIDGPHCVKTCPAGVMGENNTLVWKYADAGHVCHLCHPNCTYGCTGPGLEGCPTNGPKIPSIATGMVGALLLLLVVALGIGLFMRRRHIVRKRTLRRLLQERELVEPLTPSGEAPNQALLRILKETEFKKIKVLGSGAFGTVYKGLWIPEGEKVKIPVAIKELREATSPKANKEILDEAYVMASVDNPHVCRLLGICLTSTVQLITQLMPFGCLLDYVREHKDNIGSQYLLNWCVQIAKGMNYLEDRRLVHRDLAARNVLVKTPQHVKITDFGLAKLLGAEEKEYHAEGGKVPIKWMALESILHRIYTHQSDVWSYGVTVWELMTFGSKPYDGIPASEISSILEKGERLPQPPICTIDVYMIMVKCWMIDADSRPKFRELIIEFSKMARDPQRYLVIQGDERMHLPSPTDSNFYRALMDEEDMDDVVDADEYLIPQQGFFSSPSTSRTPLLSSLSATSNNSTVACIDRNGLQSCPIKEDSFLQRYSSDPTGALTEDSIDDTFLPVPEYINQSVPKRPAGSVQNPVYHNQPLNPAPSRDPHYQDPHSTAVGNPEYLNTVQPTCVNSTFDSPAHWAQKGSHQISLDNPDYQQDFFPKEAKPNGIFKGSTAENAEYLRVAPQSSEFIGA

`CCCCOC(=O)c1c(-c2ccccc2)nn2ccccc12` gave an inhibition [1] of 16%, an IC50 [2] of 23.7 µM and an inhibition [3] of 51%. For the same molecule, the inhibition [4] was 72% and the inhibition [5] was 37%.

`O=c1[nH]cc(F)c(=O)[nH]1` [FLUOROURACIL] showed an inhibition of growth at 50 µM (HCT-116 [6]) of 58% and an inhibition of growth at 20 µM (HCT-116 [7]) of 58%.

With `COc1cccc2c1C(=O)c1c(O)c3c(c(O)c1C2=O)C[C@@](O)(C(=O)CO)C[C@@H]3O[C@H]1C[C@H](N)[C@H](O)[C@H](C)O1` [DOXORUBICIN] the inhibition of growth at 1 µM (MCF7 [8]) was 62% and the inhibition of growth at 50 µM (MCF7 [9]) was 62%.

`CC(=O)O[C@H]1C(=O)[C@@]2(C)[C@H]([C@H](OC(=O)c3ccccc3)[C@]3(O)C[C@H](OC(=O)[C@H](O)[C@@H](NC(=O)c4ccccc4)c4ccccc4)C(C)=C1C3(C)C)[C@]1(OC(C)=O)CO[C@@H]1C[C@@H]2O` [PACLITAXEL] was tested, and the Activity (MCF7 [10]) was “Active”, the inhibition of growth at 50 µM (PC-3 [11]) was 72% and the inhibition of growth at 1 µM (PC-3 [12]) was 72%. It also gave an inhibition of growth at 1 µM (A549 [13]) of 78% and an inhibition of growth at 50 µM (A549 [14]) of 78%.
